In ChEMBL document CHEMBL4706684, “Discovering High Potent Hsp90 Inhibitors as Antinasopharyngeal Carcinoma Agents through Fragment Assembling Approach” (J Med Chem, 2021):
Calls of active or inactive are those of the source. No cut-off for these calls is given here.

Assays:
CNE-2 [1] = experiment: Induction of apoptosis in human CNE-2 cells assessed as late apoptosis cells level at 50 nM incubated for 12 hrs by Annexin-V/FITC staining based FACS analysis (reference value: 1.45%); assay type: cell-based; conditions: cne-2, 12 h, 0.05 µM
[2] = target: T1, Heat shock protein HSP 90-alpha (Homo sapiens, UniProt P07900); experiment: Binding affinity to HSP90-alpha (unknown origin) expressed in Escherichia coli BL21 by SPR assay
CNE-2 [3] = experiment: Induction of apoptosis in human CNE-2 cells assessed as Bcl-XL degradation at 20 to 500 nM incubated for 24 hrs by immunoblot analysis; assay type: functional, cell-based; conditions: dose 20-500 nM
Summary of the method: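 CNE2 cells (RPMI 1640, 10% FBS, 37 °C, 5% CO₂) were incubated with inhibitor for 24 h, then lysed in RIPA buffer on ice for 30 min. Lysates were run on 8–12% SDS-PAGE and transferred to PVDF. Membranes were blocked with 5% milk and probed with primary antibodies overnight, then HRP secondaries. Detection was by chemiluminescence with actin as loading control.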

[4] = Half life in Kunming mouse at 2 mg/kg, iv measured up to 6 hrs by HPLC analysis; assay type: ADME, organism-based; conditions: in vivo
Summary of the method: (§1)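 Male Kunming mice, 9–11 weeks old, about 23 g, four per group, were given a single 2 mg/kg dose intravenously or orally. Blood was sampled at 0, 10, 15, 30 min and 1, 2, 4, 6 h. For each sample, 40 μL plasma was deproteinized with 200 μL acetonitrile and centrifuged 10 min at 12 000 rpm before analysis.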

CNE-2 [5] = experiment: Induction of apoptosis in human CNE-2 cells overexpressing HSP90 assessed as necrosis cells level at 70 nM incubated for 12 hrs by Annexin-V/FITC staining based FACS analysis (reference value: 1.49%); assay type: cell-based; conditions: cne-2, 12 h, 0.07 µM
[6] = target: T1, Heat shock protein HSP 90-alpha; experiment: Inhibition of HSP90-alpha in human CNE-2 cells assessed as reduction in PKB protein levels at 70 nM incubated for 24 hrs in presence of HSP90-beta siRNA by immunoblot analysis; assay type: cell-based
CNE-2 [7] = experiment: Induction of apoptosis in human CNE-2 cells assessed as necrosis cells level at 20 nM incubated for 12 hrs by Annexin-V/FITC staining based FACS analysis (reference value: 1.45%); assay type: cell-based; conditions: cne-2, 12 h, 0.02 µM
CNE-2 [8] = experiment: Induction of apoptosis in human CNE-2 cells assessed as viable cells level at 100 nM incubated for 12 hrs by Annexin-V/FITC staining based FACS analysis (reference value: 96.7%); assay type: cell-based; conditions: read-out: Activity
Summary of the method: (§2)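 CNE2 cells (RPMI 1640 with 10% FBS) were seeded at 5 × 10⁴ cells per well. After 24 h they were treated with compound in 0.05% DMSO for 12 h. Cells were then washed twice with PBS, pelleted, and stained in binding buffer with Annexin V-FITC and PI for flow cytometry.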

CNE-2 [9] = experiment: Induction of apoptosis in human CNE-2 cells assessed as late apoptosis cells level at 200 nM incubated for 12 hrs by Annexin-V/FITC staining based FACS analysis (reference value: 1.45%); assay type: cell-based; conditions: cne-2, 12 h, 0.2 µM
CNE-2 [10] = experiment: Cytotoxicity in human CNE-2 cells assessed as reduction in cell viability incubated for 48 hrs by MTT assay; assay type: cell-based; conditions: CNE-2, 48 h
Summary of the method: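 Cells were seeded at 3 × 10³ cells per well and grown for 24 h at 37 °C in 5% CO₂. CNE2 was grown in RPMI 1640 and HeLa and HepG2 in DMEM, each with 10% FBS and 1% penicillin/streptomycin. Cells were exposed to 0−20 μM inhibitor for 48 h, with a DMSO solvent control. MTT (0.5 mg/mL) was then added for 3 h.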

CNE-2 [11] = experiment: Induction of apoptosis in human CNE-2 cells assessed as late apoptosis cells level at 20 nM incubated for 12 hrs by Annexin-V/FITC staining based FACS analysis (reference value: 1.45%); assay type: cell-based; conditions: cne-2, 12 h, 0.02 µM
CNE-2 [12] = experiment: Induction of apoptosis in human CNE-2 cells assessed as necrosis cells level at 50 nM incubated for 12 hrs by Annexin-V/FITC staining based FACS analysis (reference value: 1.45%); assay type: cell-based; conditions: cne-2, 12 h, 0.05 µM
CNE-2 [13] = experiment: Induction of apoptosis in human CNE-2 cells overexpressing HSP90 assessed as late apoptosis cells level at 70 nM incubated for 12 hrs by Annexin-V/FITC staining based FACS analysis (reference value: 2.18%); assay type: cell-based; conditions: cne-2, 12 h, 0.07 µM
HEK-293T = experiment: Cytotoxicity in HEK293T cells assessed as reduction in cell viability up to 20 uM incubated for 48 hrs by MTT assay; assay type: cell-based; conditions: human
CNE2 (Homo sapiens) [14] = experiment: Induction of apoptosis in human CNE2 cells at 70 nM incubated for 12 hrs in presence of HSP90-alpha siRNA by Annexin-V/FITC staining based FACS analysis; conditions: cne2, 12 h, 0.07 µM
CNE-2 [15] = experiment: Induction of apoptosis in human CNE-2 cells assessed as late apoptosis cells level at 500 nM incubated for 12 hrs by Annexin-V/FITC staining based FACS analysis (reference value: 1.45%); assay type: cell-based; conditions: cne-2, 12 h, 0.5 µM
CNE-2 [16] = experiment: Induction of apoptosis in human CNE-2 cells assessed as viable cells level at 20 nM incubated for 12 hrs by Annexin-V/FITC staining based FACS analysis (reference value: 96.7%); assay type: cell-based; conditions: read-out: Activity; summary of the method: as §2
[17] = target: T1, Heat shock protein HSP 90-alpha; experiment: Inhibition of HSP90-alpha in human CNE-2 cells assessed as reduction in PKB protein levels at 70 nM incubated for 24 hrs in presence of HSP90-alpha siRNA by immunoblot analysis; assay type: cell-based
Summary of the method: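 CNE2 cells were transiently transfected with Hsp90 siRNA (siHsp90-1 or siHsp90-2) at 150 nM final using Lipofectamine 2000. They were then incubated with inhibitor for 24 h and immunoblotted: RIPA lysis, 8–12% SDS-PAGE, PVDF, overnight primary antibodies, HRP secondaries, chemiluminescence, actin as loading control.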

CNE-2 [18] = experiment: Induction of apoptosis in human CNE-2 cells assessed as late apoptosis cells level at 70 nM incubated for 12 hrs by Annexin-V/FITC staining based FACS analysis (reference value: 2.18%); assay type: cell-based; conditions: cne-2, 12 h, 0.07 µM
[19] = Binding affinity to HSP90-alpha T184G mutant (unknown origin) expressed in Escherichia coli BL21 by SPR assay; parameters: species or system Homo sapiens
Summary of the method: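 SPR on a Biacore T200 at 25 °C with running buffer PBST (PBS pH 7.4, 0.005% Tween-20). Protein at 20 μg/mL in 10 mM sodium acetate pH 5.0 was immobilized on a CM5 chip, which was equilibrated overnight in PBST. Inhibitor serially diluted from 10 μM was injected at 30 μL/min with 120 s contact and 120 s dissociation.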

CNE2 (Homo sapiens) [20] = experiment: Induction of apoptosis in human CNE2 cells at 70 nM incubated for 12 hrs in presence of HSP90-beta siRNA by Annexin-V/FITC staining based FACS analysis; conditions: cne2, 12 h, 0.07 µM
CNE-2 [21] = experiment: Induction of apoptosis in human CNE-2 cells assessed as necrosis cells level at 500 nM incubated for 12 hrs by Annexin-V/FITC staining based FACS analysis (reference value: 1.45%); assay type: cell-based; conditions: cne-2, 12 h, 0.5 µM
[22] = Oral bioavailability in Kunming mouse at 2 mg/kg measured up to 6 hrs by HPLC analysis; assay type: ADME, organism-based; conditions: in vivo; summary of the method: as §1

## CC(C)(C)c1ccc(Cn2cc(-c3cc(O)c(O)c(O)c3)nn2)cc1
CNE-2 [1]
  Activity: 15.3%
[2]
  Kd: 63 nM
CNE-2 [3]
  Activity: Active
[4]
  half-life: 66 min
CNE-2 [5]
  Activity: 0.64%
[6]
  inhibition: inactive
CNE-2 [7]
  Activity: 0.17%
CNE-2 [8]
  viability at 0.1 µM: 78.6%
CNE-2 [9]
  Activity: 11.6%
CNE-2 [10]
  IC50: 40 nM
CNE-2 [11]
  Activity: 2.19%
CNE-2 [12]
  Activity: 0.37%
CNE-2 [13]
  Activity: 1.28%
HEK-293T
  Activity: Non-Toxic
CNE2 (Homo sapiens) [14]
  Activity: Non-Toxic
CNE-2 [15]
  Activity: 33.4%
CNE-2 [16]
  viability at 0.02 µM: 93.6%
[17]
  inhibition: inactive
CNE-2 [18]
  Activity: 9.56%
[19]
  Kd: 81.4 µM
CNE2 (Homo sapiens) [20]
  Activity: Non-Toxic
CNE-2 [21]
  Activity: 0.96%
[22]
  bioavailability: 12%
